Measurements reported in ChEMBL document CHEMBL1828498, “Identification and characterization of a novel integrin-linked kinase inhibitor” (J Med Chem, 2011).
Active and inactive are the calls of the source. The rule behind the calls is not given here.

Assays:
[1] = target: T1, 3-phosphoinositide-dependent protein kinase 1 (Homo sapiens) (UniProt O15530); experiment: Inhibition of PDK2 in human PC3 cells assessed as Akt Thr-308 dephosphorylation by Western blot analysis; type: functional, cell-based; settings: PC-3
T1 sequence (whole entry): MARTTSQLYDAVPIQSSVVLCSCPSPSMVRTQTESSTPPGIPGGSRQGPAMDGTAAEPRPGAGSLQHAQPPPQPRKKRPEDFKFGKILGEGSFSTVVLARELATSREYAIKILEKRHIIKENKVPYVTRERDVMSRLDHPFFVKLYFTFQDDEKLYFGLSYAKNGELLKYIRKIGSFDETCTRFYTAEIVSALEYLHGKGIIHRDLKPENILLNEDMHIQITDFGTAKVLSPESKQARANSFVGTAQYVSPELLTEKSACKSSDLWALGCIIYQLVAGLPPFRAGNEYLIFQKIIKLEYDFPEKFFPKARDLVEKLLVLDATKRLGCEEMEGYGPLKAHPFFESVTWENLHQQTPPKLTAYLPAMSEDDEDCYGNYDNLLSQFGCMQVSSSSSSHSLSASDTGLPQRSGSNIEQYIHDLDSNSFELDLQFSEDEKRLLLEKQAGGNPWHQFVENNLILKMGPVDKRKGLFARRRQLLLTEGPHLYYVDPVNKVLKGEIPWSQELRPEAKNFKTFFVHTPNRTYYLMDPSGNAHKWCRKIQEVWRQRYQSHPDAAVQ
In short: (§1)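 Cells exposed 24 h in 5% FBS medium, final DMSO 0.1%; lysed in 1% SDS/10 mM EDTA/50 mM Tris pH 8.1, equal protein on SDS-PAGE, nitrocellulose, primary antibody 1:1000 at 4°C for 2 h, HRP secondary 1:5000, ECL detection; blots representative of three independent experiments.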

[2] = system: 3-phosphoinositide dependent protein kinase-2, PDK2; experiment: Inhibition of PDK2 in human PC3 cells assessed as Akt Ser-473 dephosphorylation by Western blot analysis; type: functional, cell-based; settings: PC-3; in short: as §1

inhibition [1]	Compound	inhibition [2]
inactive	N#Cc1cccc(C(=O)N2CCN(c3ccc(-n4nc(C(F)(F)F)cc4-c4ccc5c(ccc6ccccc65)c4)cc3)CC2)c1	inactive
inactive	COc1ccc(S(=O)(=O)N2CCN(c3ccc(-n4nc(C(F)(F)F)cc4-c4ccc5c(ccc6ccccc65)c4)cc3)CC2)cc1	inactive
inactive	CC(=O)c1cc(C(=O)N2CCN(c3ccc(-n4nc(C(F)(F)F)cc4-c4ccc5c(ccc6ccccc65)c4)cc3)CC2)ccc1Cl	inactive
inactive	Nc1ccc(C(=O)N2CCN(c3ccc(-n4nc(C(F)(F)F)cc4-c4ccc5c(ccc6ccccc65)c4)cc3)CC2)cc1	inactive
inactive	NC(=O)c1ccc(C(=O)N2CCN(c3ccc(-n4nc(C(F)(F)F)cc4-c4ccc5c(ccc6ccccc65)c4)cc3)CC2)cc1	inactive
inactive	O=[N+]([O-])c1ccc(S(=O)(=O)N2CCN(c3ccc(-n4nc(C(F)(F)F)cc4-c4ccc5c(ccc6ccccc65)c4)cc3)CC2)cc1	inactive
inactive	NCCC(=O)Nc1ccc(-n2nc(C(F)(F)F)cc2-c2ccc3c(ccc4ccccc43)c2)cc1	inactive
inactive	NCCC(=O)Nc1ccc(-n2nc(C(F)(F)F)cc2-c2ccc3ccc4ccccc4c3c2)cc1	inactive
inactive	O=C(c1ccc(Cl)c([N+](=O)[O-])c1)N1CCN(c2ccc(-n3nc(C(F)(F)F)cc3-c3ccc4c(ccc5ccccc54)c3)cc2)CC1	inactive
inactive	NC(Cc1ccccc1)C(=O)Nc1ccc(-n2nc(C(F)(F)F)cc2-c2ccc(-c3ccc(C(F)(F)F)cc3)cc2)cc1 (stereo unspecified)	inactive
inactive	CNC(=O)CCc1cc(-c2ccc3c(ccc4ccccc43)c2)n(-c2ccc(N3CCNCC3)cc2)n1	inactive
inactive	O=C1CCC(=O)N1c1ccc(-n2nc(C(F)(F)F)cc2-c2ccc3c(ccc4ccccc43)c2)cc1	inactive
inactive	CNC(=O)CCc1cc(-c2ccc(-c3ccc(C(F)(F)F)cc3)cc2)n(-c2ccc(NC(=O)CCN)cc2)n1	inactive
inactive	NCCCC[C@H](N)C(=O)Nc1ccc(-n2nc(C(F)(F)F)cc2-c2ccc(-c3ccc(C(F)(F)F)cc3)cc2)cc1	inactive
inactive	CC(C)NC(=O)CCc1cc(-c2ccc(-c3ccc(C(F)(F)F)cc3)cc2)n(-c2ccc(NC(=O)CCN)cc2)n1	inactive
inactive	NC(=O)c1cccc(C(=O)N2CCN(c3ccc(-n4nc(C(F)(F)F)cc4-c4ccc5c(ccc6ccccc65)c4)cc3)CC2)c1	inactive
inactive	CNC(=O)c1cc(-c2ccc(-c3ccc(C(F)(F)F)cc3)cc2)n(-c2ccc(N3CCNCC3)cc2)n1	inactive
inactive	NC(=O)CNc1ccc(-n2nc(C(F)(F)F)cc2-c2ccc3c(ccc4ccccc43)c2)cc1	inactive
inactive	O=C(Nc1ccc(-n2nc(C(F)(F)F)cc2-c2ccc3c(ccc4ccccc43)c2)cc1)N1CCOCC1	inactive
inactive	CNC(=O)c1cc(-c2ccc3c(ccc4ccccc43)c2)n(-c2ccc(NC(=O)CCN)cc2)n1	inactive
inactive	CCNC(=O)CCc1cc(-c2ccc(-c3ccc(C(F)(F)F)cc3)cc2)n(-c2ccc(NC(=O)CCN)cc2)n1	inactive
inactive	NCCC(=O)Nc1ccc(-n2nc(C(F)(F)F)cc2-c2ccc(-c3ccc(C(F)(F)F)cc3)cc2)cc1	inactive
inactive	NCC(=O)Nc1ccc(-n2nc(C(F)(F)F)cc2-c2ccc3c(c2)oc2ccccc23)cc1	inactive
